Screening results from PubChem.
Compounds with a hit are over-represented: about 5.4% of the library has one in this group of screens.
aSyn 5UTR inh: MLPCN primary screen, SNCA 5' untranslated region; alpha-synuclein 5'UTR reporter, inhibitor activity; inhibition, % (tested at 7.5 µM); 300,000 compounds, 0.82% hits; AID 1813; in the data active = inhibition above about 60%; inconclusive = no clear call, values can overlap the other calls;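 note: H4 neuroglioblastoma cells stably carrying SNCA 5'UTR luciferase fusion; 0% = DMSO wells and 100% = positive control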
Mdm2 MdmX PPI: inhibitors of human Mdm2/MdmX interaction; O15151+Q00987; SaOS-2 split-luciferase Mdm2/MdmX complementation, luminescence; inhibition, % at 8 µM; 330,000 compounds, 3% hits;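 active = inhibition of at least 50% at 8 µM in the primary screen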
Target sequence (O15151 whole entry, looked up): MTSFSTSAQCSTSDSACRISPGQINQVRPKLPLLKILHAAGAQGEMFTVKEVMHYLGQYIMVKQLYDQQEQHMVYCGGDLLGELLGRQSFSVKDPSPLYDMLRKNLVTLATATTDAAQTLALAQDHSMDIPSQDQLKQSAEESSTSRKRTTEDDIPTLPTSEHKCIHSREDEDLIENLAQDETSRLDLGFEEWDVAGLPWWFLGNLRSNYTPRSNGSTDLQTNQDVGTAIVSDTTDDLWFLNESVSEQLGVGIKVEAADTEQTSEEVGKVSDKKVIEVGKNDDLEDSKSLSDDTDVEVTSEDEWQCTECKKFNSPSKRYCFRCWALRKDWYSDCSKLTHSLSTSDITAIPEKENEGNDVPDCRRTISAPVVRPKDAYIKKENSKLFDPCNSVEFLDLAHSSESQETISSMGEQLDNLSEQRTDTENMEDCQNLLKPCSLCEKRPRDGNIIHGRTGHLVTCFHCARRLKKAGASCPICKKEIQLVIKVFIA
Target sequence (Q00987 whole entry, looked up): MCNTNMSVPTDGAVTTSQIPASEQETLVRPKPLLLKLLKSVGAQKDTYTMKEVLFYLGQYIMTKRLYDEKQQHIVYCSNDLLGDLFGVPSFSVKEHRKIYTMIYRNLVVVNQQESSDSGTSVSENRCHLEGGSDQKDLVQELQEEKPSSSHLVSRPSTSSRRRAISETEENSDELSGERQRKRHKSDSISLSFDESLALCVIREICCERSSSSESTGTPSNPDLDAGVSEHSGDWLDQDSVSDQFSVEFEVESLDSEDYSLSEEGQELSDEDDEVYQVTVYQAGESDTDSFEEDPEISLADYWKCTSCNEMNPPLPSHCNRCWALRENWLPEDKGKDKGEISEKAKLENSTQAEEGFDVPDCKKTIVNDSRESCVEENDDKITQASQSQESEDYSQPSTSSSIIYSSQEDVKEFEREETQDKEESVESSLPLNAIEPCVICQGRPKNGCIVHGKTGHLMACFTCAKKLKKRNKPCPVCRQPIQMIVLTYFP
CSC inhib: cancer stem cell inhibition; cancer stem cell-like cells viability, luminescence; inhibition, % at 7.5 µM; 300,000 compounds, 1.1% hits; in the data active = inhibition above about 75%; inconclusive = no clear call, values can overlap the other calls; tested in HMLE shEcad cells
T cruzi inh: blocks replication of Trypanosoma cruzi. T. cruzi beta-gal in NIH3T3, luminescence, 90 h. 300,000 compounds, 1.4% hits. AID 1885. inhibition, % (concentration not given with the values);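 active = mean inhibition across valid replicates above about 55%, limit read from the data; inconclusive = mean below that limit but half or more replicates reach it; inactive = mean below it, under half of replicates reach it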;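 note: signal also drops with host cell toxicity which is not excluded here; 0% = plate median of DMSO wells and 100% = zero luminescence signal; higher percent means less beta-gal luminescence so fewer parasites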
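System – NIH/3T3 host cells with β-galactosidase reporter T. cruzi · Doses – single 50 nL compound addition per well in DMSO · Reagent – 5000 T. cruzi trypomastigotes/well · Medium – Low-serum DMEM with 2% FBS · Timing – ≥90 h infection period, 3 h prior cell attachment · Evaluation – parasite load inhibition, % · Technique – GalScreen luminescence, 60 min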
SKKanGAS inh: inhibitors of SKKanGAS S. pyogenes growth in kanamycin (SK-promoter or general growth effect) | BacTiter-Glo, 6 h | inhibition, % at 7.5 µM | 300,000 compounds, 1.3% hits;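 active = mean replicate score, as percent of positive control median, at least 50; inconclusive = mean below 50 but one replicate at or above 50; inactive = mean and every replicate below 50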;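 note: strain carries kanamycin resistance gene driven by streptokinase promoter and grows in 40 µg/ml kanamycin; loss of luminescence reflects streptokinase promoter inhibition or plain growth inhibition; 0% = median of DMSO wells and 100% = positive control at its reference dose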
Mdm2-MdmX conf: human Mdm2/MdmX binding inhibition, confirmed. inhibition, % at 8 µM. luminescent assay. shares compounds with Mdm2 MdmX PPI. 10,000 compounds, 55% hits. AID 489028; in the data active = inhibition above about 40%
FLuc counter: counter-screen for Mdm2/MdmX inhibitors: full-length luciferase | shares compounds with Mdm2 MdmX PPI | SaOS-2 full-length luciferase counterscreen, luminescence | inhibition, % at 8 µM | 6,200 compounds, 77% hits | AID 504607;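 active = mean inhibition at 8 µM reaching about 37%, which flags the compound as non-specific, limit read from the data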;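 note: p53-null SaOS-2 cells with luciferase driven by a doxycycline-inducible promoter; compound on cells about two nights before reading with doxycycline added after day one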
Active calls of the source: *; ? = inconclusive; . = no result given.

SMILES	aSyn 5UTR inh	Mdm2 MdmX PPI	CSC inhib	T cruzi inh	SKKanGAS inh	Mdm2-MdmX conf	FLuc counter
CCC(C)Sc1ccc(-c2nc3ccc(Cl)cn3c2NCc2ccccc2)cc1 (stereo unspecified)	.	-26	9	.	.	.	.
CC(C)Oc1ccc(/C(O)=C2/C(=O)C(=O)N(CCN3CCNCC3)C2c2ccc(C(C)C)cc2)cc1 (stereo unspecified)	2	-17	-8	-6	-1	.	.
CCN(C[C@H]1N[C@@](CC)(C(=O)OC)[C@H]2C(=O)N(Cc3ccccc3)C(=O)[C@@H]12)S(=O)(=O)c1ccc(C(C)(C)C)cc1	.	69*	.	.	.	62*	52*
COc1ccc(-c2n[nH]c(C)c2-c2ccc(Cl)cc2)c(O)c1OC	39	87*	34	-6	8	73*	39*
CN(C)c1nnc(-c2ccc(Cl)cc2)o1	-41	9	3	-7	-4	.	.
O=C(CCS(=O)(=O)c1ccc(F)cc1)Nc1nc(-c2ccncc2)cs1	-11	89*	59	-19	-4	68*	34
O=C(N/N=C/c1ccc([N+](=O)[O-])cc1)c1cccc2cc[nH]c12	14	23	10	-10	1	.	.
COc1ccccc1C(=O)Nc1ccc2c(c1)nc(CCNC(=O)c1ccco1)n2C	-295	67*	.	-17	4	53*	66*
COCCCNC(=O)c1ccc(Cn2c(=O)c3ccccc3n(Cc3ccccc3C#N)c2=O)cc1	?	53*	.	7	-5	19	.
CCOc1cc(CNCCCN2CCOCC2)cc(Br)c1OCc1ccccc1Cl	96*	92*	-5	80*	0	34	52*
COc1ccc(/C(N)=N/OC(=O)c2cccc([N+](=O)[O-])c2C)cc1OC	-54	17	-13	6	-3	.	.
O=C(CSc1nc2nn(-c3ccccc3)c(=O)c-2c2n1CCCCC2)Nc1ccc(F)c(F)c1	.	55*	-10	.	.	22	.
Cc1sc2ncnc(N3CCC(C(=O)Nc4nc(-c5ccc(F)cc5)cs4)CC3)c2c1C	35	94*	36	43	-8	90*	60*
CCCCN(C)S(=O)(=O)c1ccc(C(=O)Nc2nnc(CSC)o2)cc1	12	51*	-13	-33	31	27	.
CCOc1ccc(CC(=O)Nc2ccc(-c3ccc4nnc(C)n4n3)cc2)cc1	-87	48	-5	8	-7	.	.
O=S(=O)(c1ccc(-c2cnc(C3CC3)o2)cc1)N1CCN(c2ccccc2)CC1	3	59*	-9	10	-5	2	.
CC(/C=N/Nc1ncc(C)c(=O)[nH]1)=C\c1ccccc1	-51	-22	1	-7	-6	.	.
O=C(C1CCN(S(=O)(=O)c2ccc(F)cc2)CC1)N1CCCC(C(F)(F)F)C1 (stereo unspecified)	14	25	-12	-15	-3	.	.
Cc1cc(C(=O)N/N=C/c2ccc(N(C)C)cc2)c2ccccc2n1	-23	36	43	-2	1	.	.
COc1ccc(OC)c(C2CC(=O)c3c([nH]c(C(=O)OC(C)C)c3C)C2)c1 (stereo unspecified)	11	52*	52	32	15	44*	83*
N#Cc1c(N)nc2c(c1-c1ccc3c(c1)OCO3)CCc1ccccc1-2	29	65*	82*	36	34	36	92*
COc1ccc(-c2nc(C(=O)NCCCN3CCOCC3)cc3c2[nH]c2ccccc23)cc1OC	-3	33	-3	21	9	.	.
COC(=O)c1ccc(OCc2nn[nH]n2)cc1	-7	23	-2	-10	-19	.	.
COc1ccc(NC(=O)c2cc3c(=O)n4ccccc4nc3n2C)cc1OC	7	24	8	1	6	.	.
CCCCNC(=O)c1cn(CC)c2ccc(S(=O)(=O)N3CCCCCC3)cc2c1=O	4	2	4	47	-4	.	.
SMILES	aSyn 5UTR inh	Mdm2 MdmX PPI	CSC inhib	T cruzi inh	SKKanGAS inh	Mdm2-MdmX conf	FLuc counter
CN=C1S/C(=C\c2ccc(N3CCCC3)c(F)c2)C(=O)N1C	-139	-38	47	-9	36	.	.
COc1ccccc1[C@H]1C(c2cccc(C)c2)=NN(c2ccccc2)[C@@H]1CO	.	56*	.	.	.	36	.
COc1ccccc1-c1cc(C(F)(F)F)nc(N2CCCC2)n1	4	-4	3	9	15	.	.
Cc1cc(/C=N/n2c(COc3ccccc3C)nc3ccccc3c2=O)c(O)c([N+](=O)[O-])c1	5	56*	62	67*	52*	64*	46*
CC(C)c1ccc(S(=O)(=O)c2nnn3c2nc(N2CCCCC2)c2ccccc23)cc1	26	6	22	44	15	.	.
N/C(=N\N=C/c1ccc(F)cc1)N/N=C\c1ccc(F)cc1	-20	60*	77*	15	-15	4	.
COc1ccc(N=Nc2nc(-c3ccccc3)c(-c3ccccc3)[nH]2)cc1	-23	19	-2	30	20	.	.
CN(C)CCNC(=O)C1(O)c2cc(Br)ccc2NC(=O)N1c1ccc(Cl)cc1 (stereo unspecified)	-12	18	-14	-8	-1	.	.
COc1cccc2cc(-c3cc(=O)oc4cc(C)c(OCC(C)=O)cc34)oc12	-13	55*	13	10	3	-14	.
CCN1C(=O)[C@H]2[C@H]3CN=C(SCc4ccc(Cl)cc4)N3[C@@](C)(C(=O)OC)[C@H]2C1=O	.	-1	.	.	.	.	.
COc1ccc(Cl)cc1NC(=O)NCC1CCN(Cc2cc(C)ccc2C)CC1	-6	58*	7	38	3	36	.
CCCc1cc(-c2[nH]ncc2-c2ccc(C(=O)OCC)o2)c(O)cc1O	-19	56*	51	2	-1	18	.
COc1cc(OC)c(OC)cc1CNC(=O)CCN1C(=O)c2cccc([N+](=O)[O-])c2C1=O	-2	8	-5	0	-4	.	.
Cc1cc2nc(-c3ccc(SCC(=O)N4CCc5ccccc54)nc3)[nH]c2cc1C	-220	98*	52	44	27	42*	65*
COc1ccc(CCNC(=O)c2cc3c(=O)n4ccccc4nc3n(C3CCCCC3)c2=N)cc1OC	-4	58*	21	47	25	26	.
COc1ccc(OCC(=O)Nc2cc3oc4ccccc4c3cc2OC)cc1	14	93*	6	3	-2	67*	89*
COc1ccc(C2CC(c3ccccc3)=NN2C(=O)CCC(=O)O)cc1 (stereo unspecified)	0	1	-13	10	5	.	.
CCCCNC(=S)NNC(=O)c1cccnc1	1	22	-4	-6	1	.	.
COc1ccc(C(=O)Oc2cc3c4c(c2)C(C)=CC(C)(C)N4C(=O)C3=O)cc1OC	18	67*	11	-2	-2	24	.
CCCn1nc(C(=O)Nc2cccc(S(=O)(=O)N(C)c3ccccc3)c2)c2ccccc2c1=O	.	53*	-4	.	.	13	.
